According to ChEMBL document CHEMBL5705890, “Antitumor activity of an allosteric inhibitor of centromere-associated protein-E” (Proc Natl Acad Sci U S A, 2010):

Columns and labels:
Assay type in all cases: functional
ARH-77 = assay: Anticancer activity against human ARH-77 cells assessed as cell growth inhibition measured after 72 hrs by DAPI staining based analysis
In short: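 Cells were seeded and, after 24 h, DNA content was read as T0. Cells were then exposed to varying drug concentrations for a further 72 h (T72). Fixed cells were DAPI-stained and DNA content measured by automated imaging. T72 values were normalized to T0. GI50 is the concentration giving 50% growth inhibition between T0 and Ymax, obtained by curve fitting.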

A498 = assay: Anticancer activity against human A498 cells assessed as cell doubling measured for 72 hrs by DAPI staining based analysis
H4 = assay: Anticancer activity against human H4 cells assessed as cell doubling measured for 72 hrs by DAPI staining based analysis
SW1463 = assay: Anticancer activity against human SW1463 cells assessed as cell doubling measured for 72 hrs by DAPI staining based analysis

CC(C)Oc1ccc(C(=O)N[C@H](CNC(=O)CN(C)C)Cc2ccc(-c3cn4cccc([C@H](C)O)c4n3)cc2)cc1Cl [GSK-923295A]
GI50 (ARH-77): 34 nM | Activity (A498): 1.11 | Activity (H4): 2.64 | Activity (SW1463): 1.22
